Data as given in ChEMBL document CHEMBL1124451, “[(1H-imidazol-1-yl)methyl]- and [(3-pyridinyl)methyl]pyrroles as thromboxane synthetase inhibitors” (J Med Chem, 1989).
pIC50: −log10 of the molar value.

Tests used:
[1] = target: T1, Thromboxane-A synthase (Homo sapiens) (UniProt P24557); assay: Relative potency of thromboxane A2 synthetase as reduced ADP-induced aggregation of human platelet rich plasma compared to dazoxiben; type: functional, cell-free
T1 sequence (whole entry): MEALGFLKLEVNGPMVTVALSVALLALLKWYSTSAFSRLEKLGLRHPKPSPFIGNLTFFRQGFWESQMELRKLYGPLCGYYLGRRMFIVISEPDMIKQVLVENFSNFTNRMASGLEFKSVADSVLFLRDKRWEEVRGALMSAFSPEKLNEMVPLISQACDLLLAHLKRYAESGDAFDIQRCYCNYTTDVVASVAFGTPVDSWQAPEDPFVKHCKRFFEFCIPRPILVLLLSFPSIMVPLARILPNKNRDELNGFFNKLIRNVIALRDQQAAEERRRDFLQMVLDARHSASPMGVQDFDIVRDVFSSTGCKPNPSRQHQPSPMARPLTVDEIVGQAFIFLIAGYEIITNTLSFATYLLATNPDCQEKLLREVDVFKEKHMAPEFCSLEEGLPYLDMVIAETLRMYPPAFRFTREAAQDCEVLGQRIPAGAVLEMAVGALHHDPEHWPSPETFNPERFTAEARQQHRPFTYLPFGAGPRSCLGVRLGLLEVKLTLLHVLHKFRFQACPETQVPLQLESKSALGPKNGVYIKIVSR

Homo sapiens [2] = species on record: Homo sapiens; assay: In vitro inhibition of ADP-induced aggregation of human platelet rich plasma in the presence of pig aortal microsomes.; type: functional; details: Aorta
Procedure, shortened: (§1)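 Human citrated blood (0.38% citrate final), PRP by centrifugation at 200g, room temperature. Drug added to 1.0 mL PRP, 2 min at 37 °C with stirring (500 rpm), then pig aortal microsomes 3 min; microsome amount set by the dazoxiben standard. Aggregation induced by 5 μM ADP (final), read turbidimetrically.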

Homo sapiens [3] = species on record: Homo sapiens; assay: Relative potency to inhibit ADP-induced aggregation of human platelet rich plasma compared to that of dazoxiben, in vitro using pig aortal microsomes.; type: functional; details: Aorta
Homo sapiens [4] = species on record: Homo sapiens; assay: In vitro inhibition of ADP-induced aggregation of human platelet rich plasma in the presence of pig aortal microsomes, at 5*10e-6 M compound concentration.
Homo sapiens [5] = species on record: Homo sapiens; assay: Relative potency to inhibit ADP-induced aggregation of human platelet rich plasma compared to that of dazoxiben, in vitro using pig aortal microsomes; type: functional; details: Aorta
Homo sapiens [6] = species on record: Homo sapiens; assay: In vitro inhibition of ADP-induced aggregation of human platelet rich plasma in the presence of pig aortal microsomes; type: functional; details: Aorta; procedure, shortened: as §1
Mus musculus [7] = assay: Activity at 20 mg/kg given intravenously against mortality in a pulmonary thromboembolism model in mice (10 animals) at -3h; type: functional; details: route intravenous
Procedure, shortened: (§2)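 Male Swiss-Webster mice (22-26 g); test material given iv in 0.2 mL CMC before challenge (mostly at -3 h, one group at -1 h). At hour 0, collagen extract plus epinephrine hydrochloride given iv in 0.2 mL 0.9% saline via tail vein. The collagen amount was set per lot as the minimum giving 90-100% mortality in CMC-vehicle controls. Readout: % surviving at 24 h.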

Mus musculus [8] = assay: Activity at 10 mg/kg given intravenously against mortality in a pulmonary thromboembolism model in mice (10 animals) at -3h; type: functional; details: route intravenous; procedure, shortened: as §2

| SMILES | Relative potency [1] | pIC50 (Homo sapiens [2]) | Relative potency (Homo sapiens [3]) | other results |
| --- | --- | --- | --- | --- |
| C/C(=C\c1ccc(Cn2ccnc2)[nH]1)C(=O)O | 0.24 |  |  |  |
| CCOC(=O)/C(C)=C\c1ccc(Cn2ccnc2)[nH]1 |  | 5.09 | 0.31 |  |
| CCOC(=O)/C=C/c1cc(Cn2ccnc2)n(C)c1 |  | 5.74 | 1.2 |  |
| C/C(=C\c1ccc(Cn2ccnc2)[nH]1)C(=O)OCc1ccccc1 |  | 4.70 | 0.11 |  |
| C/C(=C/c1ccc(Cc2cccnc2)n1CC(C)(C)C)C(=O)O | 0.24 |  |  |  |
| Cn1cc(/C=C/C(=O)O)cc1Cn1ccnc1 | 0.62 |  |  |  |
| CCOC(=O)/C(C)=C\c1ccc(Cc2cccnc2)n1C |  |  |  | inhibition (Homo sapiens [4]): 49% |
| CCOC(=O)/C(C)=C/c1cc(Cn2ccnc2)n(C)c1 |  | 5.74 | 1.1 |  |
| COC(=O)[C@@H]1CC1c1ccc(Cn2ccnc2)n1C (some centres not stated) | 0.22 |  |  |  |
| CCOC(=O)/C=C\c1ccc(Cn2ccnc2)n1C |  | 5.05 | 0.25 |  |
| C/C(=C/c1ccc(Cc2cccnc2)n1C(C)C)C(=O)O | 0.9 |  |  |  |
| CCOC(=O)/C(C)=C\c1ccc(Cn2ccnc2)n1C |  |  |  | Relative potency (Homo sapiens [5]): 0.08; pIC50 (Homo sapiens [6]): 4.59 |
| Cn1c(/C=C/C(=O)O)ccc1Cn1ccnc1 | 0.75 |  |  |  |
| CCn1c(/C=C(/C)C(=O)O)ccc1Cc1cccnc1 | 45 |  |  | survival at 20 mg/kg (Mus musculus [7]): 10%; survival at 10 mg/kg (Mus musculus [8]): 10% |
